From ChEMBL document CHEMBL1139499, “Nucleotides and pronucleotides of 2,2-bis(hydroxymethyl)methylenecyclopropane analogues of purine nucleosides: synthesis and antiviral activity” (J Med Chem, 2005)

Tests used:
Hepatitis B virus = test: Effective concentration required to inhibit hepatitis B virus replication in 2.2.15 cells in DNA hybridization assay; format: functional, organism-based; conditions: HepG2 2.2.15
In short: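 HBV assayed in 2.2.15 cells by DNA hybridization. CC50 values are those from the EBV/H-1 cytotoxicity determination, run in CEM cells. Single experiments unless specified otherwise.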

Human gammaherpesvirus 4 [1] = test: Effective concentration required to inhibit Epstein-barr virus replication in H-1 cells in DNA hybridization assay; format: functional, organism-based; conditions: human gammaherpesvirus 4, H-1
In short: (§1)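 EBV assayed in H-1 cells by DNA hybridization. Cytotoxicity determined separately in CEM cells. Single experiments unless specified otherwise.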

Human betaherpesvirus 5 [2] = test: Effective concentration for antiviral activity against towne strain of human cytomegalovirus in plaque reduction assay; format: functional, organism-based
In short: (§2)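 Human CMV (Towne and AD169 strains) grown in HFF cell culture; antiviral effect read by plaque reduction or by cytopathic effect (CPE) inhibition. Cytotoxicity measured in HFF cells. Single experiments unless specified otherwise.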

Human betaherpesvirus 5 [3] = test: Effective concentration for antiviral activity against AD169 strain of human cytomegalovirus in plaque reduction assay; format: functional, organism-based; in short: as §2
Human alphaherpesvirus 2 [4] = test: Effective concentration required to inhibit herpes simplex virus 2 in vero cells in plaque reduction assay; format: functional, organism-based; conditions: Human alphaherpesvirus 2, Vero
In short: (§3)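 HSV-1 and HSV-2 assayed in Vero cells by plaque reduction. Single experiments unless specified otherwise.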

Human alphaherpesvirus 1 [5] = test: Effective concentration required to inhibit herpes simplex virus 1 in BSC-1 cells in ELISA; format: functional, organism-based; conditions: Human alphaherpesvirus 1, BSC-1
In short: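 HSV-1 assayed in BSC-1 cells with ELISA read-out; cytotoxicity in these assays determined in KB cells. Single experiments unless specified otherwise.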

MEF = test: Cytotoxic concentration against murine cytomegalovirus infected MEF cells; format: functional; conditions: Mus musculus
Human alphaherpesvirus 1 [6] = test: Effective concentration required to inhibit herpes simplex virus 1 in vero cells in plaque reduction assay; format: functional, organism-based; conditions: Human alphaherpesvirus 1, Vero; in short: as §3
[7] = Cytotoxic concentration to inhibit replication in H-1 cells (in CEM cells); format: functional; conditions: Homo sapiens, CCRF-CEM; in short: as §1
Human alphaherpesvirus 1 [8] = test: Effective concentration required to inhibit herpes simplex virus 1 in HFF cells in cytopathic effect (CPE) assay; format: functional, organism-based; conditions: Human alphaherpesvirus 1, HFF
In short: (§4)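 HSV-1 and HSV-2 assayed in HFF cells by cytopathic effect (CPE) inhibition and by plaque reduction. Cytotoxicity measured in HFF cells. Single experiments unless specified otherwise.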

HFF [9] = test: Cytotoxic concentration against AD169 strain of human cytomegalovirus infected HFF cells of human (by neutral red uptake); format: functional
KB (Homo sapiens) = test: Cytotoxic concentration required to inhibit KB cells
HFF [10] = test: Cytotoxic concentration against towne strain of human cytomegalovirus infected HFF cells of human (visual cytotoxicity); format: functional; in short: as §2
Human alphaherpesvirus 2 [11] = test: Effective concentration required to inhibit herpes simplex virus 2 in HFF cells in cytopathic effect (CPE) assay; format: functional, organism-based; conditions: Human alphaherpesvirus 2, HFF; in short: as §4
Daudi = test: Cytotoxic concentration to inhibit replication in daudi cells; format: functional; conditions: Homo sapiens
[12] = Effective concentration required to inhibit varicella zoster virus replication in HFF cells; format: functional, cell-based; conditions: Human alphaherpesvirus 3, HFF
In short: (§5)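 VZV assayed in HFF cells by cytopathic effect (CPE) inhibition or by plaque reduction. Single experiments unless specified otherwise.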

Human gammaherpesvirus 4 [13] = test: Effective concentration required to inhibit Epstein-barr virus replication in daudi cells in viral capsid immunofluorescence ELISA; format: functional, organism-based; conditions: human gammaherpesvirus 4, Daudi
HFF [14] = test: Cytotoxic concentration against AD169 strain of human cytomegalovirus infected HFF cells of human (by cytopathic effect inhibition assay); format: functional; in short: as §2
HFF [15] = test: Cytotoxic concentration against town strain of human cytomegalovirus infected HFF cells of human (visual cytotoxicity); format: functional; in short: as §2
[16] = Effective concentration required to inhibit varicella zoster virus replication in HFF cells in plaque reduction assay; format: functional, cell-based; conditions: Human alphaherpesvirus 3, HFF; in short: as §5
[17] = Effective concentration required to inhibit varicella zoster virus replication in HFF cells in cytopathic reduction assay; format: functional, cell-based; conditions: Human alphaherpesvirus 3, HFF; in short: as §5
HFF [18] = test: Cytotoxic concentration to inhibit herpes simplex virus 1 infected HFF cells; format: functional; conditions: Homo sapiens; in short: as §4
HFF [19] = test: Cytotoxic concentration to inhibit herpes simplex virus 2 infected HFF cells; format: functional; conditions: Homo sapiens; in short: as §4
Vero [20] = test: Cytotoxic concentration required to inhibit herpes simplex virus 1 infected vero cells; format: functional; conditions: Chlorocebus sabaeus
HFF [21] = test: Cytotoxic concentration to inhibit Herpes simplex virus 2 infected HFF cells; format: functional; conditions: Homo sapiens; in short: as §4
HFF [22] = test: Cytotoxic concentration to inhibit Herpes simplex virus 1 infected HFF cells; format: functional; conditions: Homo sapiens; in short: as §4
HFF [23] = test: Cytotoxic concentration to inhibit replication in HFF cells in cytopathic effect inhibition assay; format: functional; conditions: Homo sapiens; in short: as §2
Vero [24] = test: Cytotoxic concentration required to inhibit herpes simplex virus 2 infected vero cells; format: functional; conditions: Chlorocebus sabaeus
HFF [25] = test: Cytotoxic concentration against towne strain of human cytomegalovirus infected HFF cells of human (visual cytotoxicity); range=100-200; format: functional; in short: as §2
Homo sapiens = species: Homo sapiens; test: Cytotoxic concentration to inhibit replication in 2.2.15 cells; format: functional; conditions: HepG2 2.2.15

Compound | EC50 (Hepatitis B virus) | EC50 (Human gammaherpesvirus 4 [1]) | EC50 (Human betaherpesvirus 5 [2]) | EC50 (Human betaherpesvirus 5 [3]) | EC50 (Human alphaherpesvirus 2 [4]) | EC50 (Human alphaherpesvirus 1 [5]) | CC50 (MEF) | EC50 (Human alphaherpesvirus 1 [6]) | CC50 [7] | EC50 (Human alphaherpesvirus 1 [8]) | CC50 (HFF [9]) | CC50 (KB (Homo sapiens)) | CC50 (HFF [10]) | EC50 (Human alphaherpesvirus 2 [11]) | CC50 (Daudi) | EC50 [12] | EC50 (Human gammaherpesvirus 4 [13]) | CC50 (HFF [14]) | also measured
Nc1ncnc2c1ncn2/C=C1/CC1(CO)CO | > 10 µM | > 20 µM | 2.4 µM | 11.7 µM | > 50 µM | 50 µM | > 404 µM | > 50 µM | > 50 µM | > 404 µM | > 404 µM | > 100 µM | > 100 µM | > 404 µM | > 202 µM | > 404 µM | – | – | –
Nc1nc(O)c2ncn(/C=C3\CC34COP(=O)(O)OC4)c2n1 (stereo not given) | > 20 µM | > 20 µM | > 100 µM | > 299 µM | 50 µM | > 100 µM | – | > 50 µM | > 100 µM | > 299 µM | – | > 100 µM | > 100 µM | > 299 µM | > 150 µM | > 299 µM | > 150 µM | > 299 µM | –
COC(=O)C(C)NP(=O)(OCC1(CO)C/C1=C\n1cnc2c(O)nc(N)nc21)Oc1ccccc1 (stereo not given) | > 10 µM | > 20 µM | > 100 µM | > 198 µM | > 50 µM | 70 µM | – | > 50 µM | > 100 µM | > 198 µM | – | > 100 µM | > 100 µM | > 198 µM | > 198 µM | > 198 µM | > 99 µM | > 198 µM | –
Nc1nc(O)c2ncn(/C=C3\CC3(CO)COP(=O)(O)O)c2n1 (stereo not given) | > 20 µM | > 20 µM | > 100 µM | > 291 µM | > 50 µM | > 100 µM | – | > 50 µM | > 100 µM | > 291 µM | – | > 100 µM | – | > 291 µM | > 146 µM | > 291 µM | > 146 µM | > 291 µM | CC50 (HFF [15]): > 100 µM
COC(=O)C(C)NP(=O)(OCC1(CO)C/C1=C/n1cnc2c(O)nc(N)nc21)Oc1ccccc1 (stereo not given) | 4.1 µM | 3.4 µM | 3.6 µM | 8.1 µM | > 50 µM | > 100 µM | > 198 µM | > 50 µM | 35 µM | > 198 µM | > 198 µM | > 100 µM | > 100 µM | > 198 µM | > 198 µM | – | > 99 µM | – | EC50 [16]: 7.3 µM; EC50 [17]: 6.3 µM
COC(=O)C(C)NP(=O)(OCC1(CO)C/C1=C\n1cnc2c(N)ncnc21)Oc1ccccc1 (stereo not given) | > 20 µM | > 20 µM | > 100 µM | > 205 µM | > 30 µM | > 100 µM | – | > 30 µM | > 25 µM | > 205 µM | – | > 100 µM | > 100 µM | > 205 µM | > 102 µM | > 205 µM | > 102 µM | > 205 µM | –
Nc1nc(O)c2ncn(/C=C3/CC3(CO)COP(=O)(O)O)c2n1 (stereo not given) | 15 µM | 2.3 µM | 0.25 µM | 1.1 µM | > 50 µM | > 100 µM | 175 µM | 50 µM | 62 µM | 9.9 µM | > 291 µM | > 100 µM | 100 µM | 23.3 µM | > 146 µM | > 291 µM | > 146 µM | – | CC50 (HFF [18]): > 291 µM; CC50 (HFF [19]): > 291 µM
Nc1nc(O)c2ncn(/C=C3/CC34COP(=O)(O)OC4)c2n1 (stereo not given) | 0.8 µM | > 20 µM | 20 µM | 6 µM | 22 µM | 20 µM | > 301 µM | 16 µM | > 100 µM | > 301 µM | > 301 µM | > 100 µM | > 100 µM | 242 µM | > 150 µM | > 301 µM | 0.96 µM | – | CC50 (Vero [20]): > 100 µM
COC(=O)C(C)NP(=O)(OCC1(CO)C/C1=C/n1cnc2c(N)ncnc21)Oc1ccccc1 (stereo not given) | 12.8 µM | 3 µM | 3 µM | 18.4 µM | > 40 µM | 55 µM | – | > 40 µM | 3.8 µM | 21.1 µM | 200 µM | 3.5 µM | 32 µM | 22.1 µM | > 102 µM | > 41 µM | > 102 µM | – | CC50 (HFF [21]): 200 µM; CC50 (HFF [22]): 200 µM
Nc1nc2c(ncn2COCCO)c(=O)[nH]1 [ACYCLOVIR] | – | – | – | – | 32.3 µM | 1.5 µM | – | 13.5 µM | – | 0.9 µM | – | > 100 µM | – | 6.7 µM | > 222 µM | 1.6 µM | 1.1 µM | – | CC50 (HFF [21]): > 444 µM; CC50 (HFF [22]): > 444 µM; CC50 (Vero [20]): > 200 µM; CC50 (HFF [23]): > 444 µM; CC50 (Vero [24]): > 200 µM
Nc1nc2c(ncn2/C=C2/CC2(CO)CO)c(=O)[nH]1 [FILOCICLOVIR] | > 10 µM | – | 0.33 µM | 0.49 µM | > 50 µM | > 100 µM | > 380 µM | > 50 µM | > 50 µM | > 380 µM | > 380 µM | > 100 µM | – | > 380 µM | 74 µM | > 380 µM | – | – | CC50 (HFF [25]): 200 µM
Nc1nc2c(ncn2COC(CO)CO)c(=O)[nH]1 [GANCICLOVIR] | – | 5 µM | 2.1 µM | 1.6 µM | – | – | > 392 µM | – | – | – | > 392 µM | – | – | – | – | – | – | – | CC50 (HFF [15]): > 100 µM
Nc1ccn([C@@H]2CS[C@H](CO)O2)c(=O)n1 [LAMIVUDINE] | 0.05 µM | – | – | – | – | – | – | – | – | – | – | – | – | – | – | – | – | – | CC50 (Homo sapiens): > 100 µM
